Reference: ChEMBL document CHEMBL4715745, “Synthesis and biological evaluation of novel FK228 analogues as potential isoform selective HDAC inhibitors” (Eur J Med Chem, 2016)
One block for each compound: values may come before it.

Tests used:
Histone deacetylase 1 = Histone deacetylase 1 (Homo sapiens, UniProt Q13547); experiment: Inhibition of human HDAC1 expressed in 293T cells using Ac-KGLGK(Ac)-MCA as substrate incubated for 30 mins in presence of 0.1 mM DTT by fluorescence plate reader assay; design: species or system HEK293T
Histone deacetylase 1, sequence (Q13547 whole entry): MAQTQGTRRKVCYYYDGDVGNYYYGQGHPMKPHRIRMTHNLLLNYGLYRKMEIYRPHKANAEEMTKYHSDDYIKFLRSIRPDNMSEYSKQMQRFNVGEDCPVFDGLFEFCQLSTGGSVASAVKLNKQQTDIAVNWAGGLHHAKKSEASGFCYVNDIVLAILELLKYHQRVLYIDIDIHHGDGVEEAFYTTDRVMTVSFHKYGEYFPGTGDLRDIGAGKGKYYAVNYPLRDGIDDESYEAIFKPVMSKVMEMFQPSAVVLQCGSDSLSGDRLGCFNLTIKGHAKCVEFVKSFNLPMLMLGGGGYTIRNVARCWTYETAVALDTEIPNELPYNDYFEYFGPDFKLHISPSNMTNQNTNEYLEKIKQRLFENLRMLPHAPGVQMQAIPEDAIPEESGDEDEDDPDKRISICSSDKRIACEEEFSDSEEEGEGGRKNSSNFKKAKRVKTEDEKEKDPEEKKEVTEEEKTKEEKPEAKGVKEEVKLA

[1] = biological target: T1, Protein deacetylase HDAC6 (Mus musculus, UniProt Q9Z2V5); experiment: Inhibition of mouse HDAC6 expressed in 293T cells using Ac-KGLGK(Ac)-MCA as substrate incubated for 30 mins in presence of 0.1 mM DTT by fluorescence plate reader assay; design: species or system HEK293T
T1 sequence (Q9Z2V5 whole entry): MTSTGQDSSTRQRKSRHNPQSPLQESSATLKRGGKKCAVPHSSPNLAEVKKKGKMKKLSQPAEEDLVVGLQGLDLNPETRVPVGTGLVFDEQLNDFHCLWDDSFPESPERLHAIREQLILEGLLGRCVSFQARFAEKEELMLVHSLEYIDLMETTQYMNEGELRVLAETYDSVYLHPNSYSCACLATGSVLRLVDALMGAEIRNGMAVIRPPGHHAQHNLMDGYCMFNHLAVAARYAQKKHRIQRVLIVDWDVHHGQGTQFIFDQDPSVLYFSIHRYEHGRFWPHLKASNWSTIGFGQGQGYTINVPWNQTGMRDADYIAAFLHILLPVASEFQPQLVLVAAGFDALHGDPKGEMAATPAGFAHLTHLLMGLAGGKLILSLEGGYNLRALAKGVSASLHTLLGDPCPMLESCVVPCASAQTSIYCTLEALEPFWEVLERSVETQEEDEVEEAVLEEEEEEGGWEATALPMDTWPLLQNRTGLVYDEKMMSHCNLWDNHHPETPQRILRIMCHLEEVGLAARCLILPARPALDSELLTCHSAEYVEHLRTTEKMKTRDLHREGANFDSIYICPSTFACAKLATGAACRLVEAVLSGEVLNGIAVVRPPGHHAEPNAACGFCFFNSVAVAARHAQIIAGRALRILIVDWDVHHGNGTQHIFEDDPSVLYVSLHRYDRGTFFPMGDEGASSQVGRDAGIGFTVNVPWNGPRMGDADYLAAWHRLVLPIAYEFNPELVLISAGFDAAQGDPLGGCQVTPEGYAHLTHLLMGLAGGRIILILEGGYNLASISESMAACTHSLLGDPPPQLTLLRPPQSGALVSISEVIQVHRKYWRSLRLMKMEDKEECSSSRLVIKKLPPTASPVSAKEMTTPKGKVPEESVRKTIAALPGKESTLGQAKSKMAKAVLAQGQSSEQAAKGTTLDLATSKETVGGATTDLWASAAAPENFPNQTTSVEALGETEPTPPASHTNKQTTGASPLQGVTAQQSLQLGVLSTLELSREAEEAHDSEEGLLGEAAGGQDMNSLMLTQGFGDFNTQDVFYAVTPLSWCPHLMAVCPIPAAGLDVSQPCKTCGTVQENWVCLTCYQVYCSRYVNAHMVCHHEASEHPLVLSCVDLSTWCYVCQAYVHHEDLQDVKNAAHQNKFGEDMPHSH
Method in brief: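 HDAC enzyme assay run in the presence of 0.1 mM dithiothreitol (DTT); IC₅₀ determined.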

[2] = Selectivity index, ratio of IC50 for mouse HDAC6 expressed in 293T cells to IC50 for human HDAC1 expressed in 293T cells using Ac-KGLGK(Ac)-MCA as substrate incubated for 30 mins in presence of 0.1 mM DTT by fluorescence plate reader assay; conditions: 0.5 h
Method in brief: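 Ratio of HDAC6 IC₅₀ to HDAC1 IC₅₀, taken as selectivity for class I HDAC1 over class II HDAC6. Both enzyme assays were run in the presence of 0.1 mM DTT.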

[3] = Growth inhibition of human HBC4 cells measured after 48 hrs by sulforhodamine B assay; format: functional
Method in brief: (§1)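 Panel of 39 human cancer cell lines tested at the Japanese Foundation for Cancer Research. Five concentrations per compound, spanning 10⁻¹¹–10⁻⁷ M, 10⁻¹⁰–10⁻⁶ M or 10⁻⁸–10⁻⁴ M, were used to build dose-response curves. GI₅₀ is the concentration giving 50% growth inhibition relative to control.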

[4] = Growth inhibition of human BSY1 cells measured after 48 hrs by sulforhodamine B assay; format: functional; conditions: BSY-1; method in brief: as §1
[5] = Growth inhibition of human HBC5 cells measured after 48 hrs by sulforhodamine B assay; format: functional; method in brief: as §1
MCF7 = experiment: Growth inhibition of human MCF7 cells measured after 48 hrs by sulforhodamine B assay; format: functional; method in brief: as §1
MDA-MB-231 = experiment: Growth inhibition of human MDA-MB-231 cells measured after 48 hrs by sulforhodamine B assay; format: functional; method in brief: as §1
U-251 = experiment: Growth inhibition of human U-251 cells measured after 48 hrs by sulforhodamine B assay; format: functional; method in brief: as §1
SF-268 = experiment: Growth inhibition of human SF-268 cells measured after 48 hrs by sulforhodamine B assay; format: functional; method in brief: as §1
SF-295 = experiment: Growth inhibition of human SF-295 cells measured after 48 hrs by sulforhodamine B assay; format: functional; method in brief: as §1
SF-539 = experiment: Growth inhibition of human SF-539 cells measured after 48 hrs by sulforhodamine B assay; format: functional; method in brief: as §1
SNB-75 = experiment: Growth inhibition of human SNB-75 cells measured after 48 hrs by sulforhodamine B assay; format: functional; method in brief: as §1
SNB-78 = experiment: Growth inhibition of human SNB-78 cells measured after 48 hrs by sulforhodamine B assay; format: functional; method in brief: as §1
HCC 2998 = experiment: Growth inhibition of human HCC 2998 cells measured after 48 hrs by sulforhodamine B assay; format: functional; method in brief: as §1
KM12 = experiment: Growth inhibition of human KM12 cells measured after 48 hrs by sulforhodamine B assay; format: functional; method in brief: as §1
HT-29 = experiment: Growth inhibition of human HT-29 cells measured after 48 hrs by sulforhodamine B assay; format: functional; method in brief: as §1
HCT-15 = experiment: Growth inhibition of human HCT-15 cells measured after 48 hrs by sulforhodamine B assay; format: functional; method in brief: as §1
HCT-116 = experiment: Growth inhibition of human HCT-116 cells measured after 48 hrs by sulforhodamine B assay; format: functional; method in brief: as §1
NCI-H23 = experiment: Growth inhibition of human NCI-H23 cells measured after 48 hrs by sulforhodamine B assay; format: functional; method in brief: as §1
NCI-H226 = experiment: Growth inhibition of human NCI-H226 cells measured after 48 hrs by sulforhodamine B assay; format: functional; method in brief: as §1
NCI-H522 = experiment: Growth inhibition of human NCI-H522 cells measured after 48 hrs by sulforhodamine B assay; format: functional; method in brief: as §1
NCI-H460 = experiment: Growth inhibition of human NCI-H460 cells measured after 48 hrs by sulforhodamine B assay; format: functional; method in brief: as §1
A549 = experiment: Growth inhibition of human A549 cells measured after 48 hrs by sulforhodamine B assay; format: functional; method in brief: as §1
DMS-273 = experiment: Growth inhibition of human DMS-273 cells measured after 48 hrs by sulforhodamine B assay; format: functional; method in brief: as §1
DMS-114 = experiment: Growth inhibition of human DMS-114 cells measured after 48 hrs by sulforhodamine B assay; format: functional; method in brief: as §1
LOX IMVI = experiment: Growth inhibition of human LOX IMVI cells measured after 48 hrs by sulforhodamine B assay; format: functional; method in brief: as §1
OVCAR-3 = experiment: Growth inhibition of human OVCAR-3 cells measured after 48 hrs by sulforhodamine B assay; format: functional; method in brief: as §1
OVCAR-4 = experiment: Growth inhibition of human OVCAR-4 cells measured after 48 hrs by sulforhodamine B assay; format: functional; method in brief: as §1
OVCAR-5 = experiment: Growth inhibition of human OVCAR-5 cells measured after 48 hrs by sulforhodamine B assay; format: functional; method in brief: as §1
OVCAR-8 = experiment: Growth inhibition of human OVCAR-8 cells measured after 48 hrs by sulforhodamine B assay; format: functional; method in brief: as §1
SK-OV-3 = experiment: Growth inhibition of human SK-OV-3 cells measured after 48 hrs by sulforhodamine B assay; format: functional; method in brief: as §1
RXF 631 = experiment: Growth inhibition of human RXF 631 cells measured after 48 hrs by sulforhodamine B assay; format: functional; method in brief: as §1
ACHN = experiment: Growth inhibition of human ACHN cells measured after 48 hrs by sulforhodamine B assay; format: functional; method in brief: as §1
St-4 = experiment: Growth inhibition of human St-4 cells measured after 48 hrs by sulforhodamine B assay; format: functional; method in brief: as §1
MKN-1 = experiment: Growth inhibition of human MKN-1 cells measured after 48 hrs by sulforhodamine B assay; format: functional; method in brief: as §1
MKN-7 = experiment: Growth inhibition of human MKN-7 cells measured after 48 hrs by sulforhodamine B assay; format: functional; method in brief: as §1
MKN-28 = experiment: Growth inhibition of human MKN-28 cells measured after 48 hrs by sulforhodamine B assay; format: functional; method in brief: as §1
MKN-45 = experiment: Growth inhibition of human MKN-45 cells measured after 48 hrs by sulforhodamine B assay; format: functional; method in brief: as §1
MKN-74 = experiment: Growth inhibition of human MKN-74 cells measured after 48 hrs by sulforhodamine B assay; format: functional; method in brief: as §1
DU-145 = experiment: Growth inhibition of human DU-145 cells measured after 48 hrs by sulforhodamine B assay; format: functional; method in brief: as §1
PC-3 = experiment: Growth inhibition of human PC-3 cells measured after 48 hrs by sulforhodamine B assay; format: functional; method in brief: as §1

- IC50 (Histone deacetylase 1): 92.4 nM
- IC50 [1]: 1320 nM
- GI50 (MCF7): 33000 nM
- GI50 (MDA-MB-231): 9200 nM
- GI50 (U-251): 17000 nM
- GI50 (HCC 2998): 13000 nM
- GI50 (HT-29): 2700 nM
- GI50 (HCT-15): 100000 nM
- GI50 (HCT-116): 2500 nM
- GI50 (NCI-H23): 36000 nM
- GI50 (NCI-H226): 61000 nM
- GI50 (NCI-H522): 680 nM
- GI50 (NCI-H460): 15000 nM
- GI50 (A549): 10000 nM
- GI50 (OVCAR-3): 13000 nM
- GI50 (OVCAR-4): 46000 nM
- GI50 (OVCAR-5): 3100 nM
- GI50 (OVCAR-8): 18000 nM
- GI50 (SK-OV-3): 12000 nM
- GI50 (ACHN): 43000 nM
- GI50 (MKN-1): 12000 nM
- GI50 (MKN-7): 47000 nM
- GI50 (MKN-28): 95000 nM
- GI50 (MKN-45): 100000 nM
- GI50 (MKN-74): 16000 nM
- GI50 (DU-145): 5400 nM
- GI50 (PC-3): 11000 nM
Compound: CC(C)[C@H]1NC(=O)C[C@H]2/C=C/CCSSC[C@@H](NC1=O)C(=O)NCC(=O)NCC(=O)O2
- Ratio IC50 [2]: 14
- GI50 [3]: 13000 nM
- GI50 [4]: 18000 nM
- GI50 [5]: 39000 nM
- GI50 (SF-268): 12000 nM
- GI50 (SF-295): 40000 nM
- GI50 (SF-539): 3300 nM
- GI50 (SNB-75): 950 nM
- GI50 (SNB-78): 610 nM
- GI50 (KM12): 12000 nM
- GI50 (DMS-273): 47000 nM
- GI50 (DMS-114): 5200 nM
- GI50 (LOX IMVI): 2900 nM
- GI50 (RXF 631): 91000 nM
- GI50 (St-4): 81000 nM

Compound: CC(C)[C@H]1NC(=O)C[C@H]2/C=C/CCSSC[C@@H](NC1=O)C(=O)N[C@H](C)C(=O)NCC(=O)O2
- IC50 (Histone deacetylase 1): 2.1 nM
- IC50 [1]: 1010 nM
- Ratio IC50 [2]: 480
- GI50 [3]: 30 nM
- GI50 [4]: 36 nM
- GI50 [5]: 160 nM
- GI50 (MCF7): 37 nM
- GI50 (MDA-MB-231): 21 nM
- GI50 (U-251): 19 nM
- GI50 (SF-268): 31 nM
- GI50 (SF-295): 71 nM
- GI50 (SF-539): 10 nM
- GI50 (SNB-75): 10 nM
- GI50 (SNB-78): 10 nM
- GI50 (HCC 2998): 14 nM
- GI50 (KM12): 20 nM
- GI50 (HT-29): 13 nM
- GI50 (HCT-15): 6700 nM
- GI50 (HCT-116): 10 nM
- GI50 (NCI-H23): 31 nM
- GI50 (NCI-H226): 110 nM
- GI50 (NCI-H522): 10 nM
- GI50 (NCI-H460): 15 nM
- GI50 (A549): 15 nM
- GI50 (DMS-273): 89 nM
- GI50 (DMS-114): 17 nM
- GI50 (LOX IMVI): 11 nM
- GI50 (OVCAR-3): 22 nM
- GI50 (OVCAR-4): 100 nM
- GI50 (OVCAR-5): 14 nM
- GI50 (OVCAR-8): 31 nM
- GI50 (SK-OV-3): 19 nM
- GI50 (RXF 631): 110 nM
- GI50 (ACHN): 270 nM
- GI50 (St-4): 410 nM
- GI50 (MKN-1): 36 nM
- GI50 (MKN-7): 260 nM
- GI50 (MKN-28): 440 nM
- GI50 (MKN-45): 500 nM
- GI50 (MKN-74): 35 nM
- GI50 (DU-145): 21 nM
- GI50 (PC-3): 70 nM
